Screening results: PubChem BioAssay, Sanford-Burnham Center for Chemical Genomics
FLuc inh counter – counter-screen for luciferase assay inhibitors: firefly luciferase inhibition | P08659 | ATPLite firefly luciferase biochemical luminescence, 10 min | inhibition, % at 10 µM | 1.5% of 200,000 active;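 active means inhibition above about 50% when tested at 10 µM, limit read from the data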
Target sequence (P08659 whole entry, looked up): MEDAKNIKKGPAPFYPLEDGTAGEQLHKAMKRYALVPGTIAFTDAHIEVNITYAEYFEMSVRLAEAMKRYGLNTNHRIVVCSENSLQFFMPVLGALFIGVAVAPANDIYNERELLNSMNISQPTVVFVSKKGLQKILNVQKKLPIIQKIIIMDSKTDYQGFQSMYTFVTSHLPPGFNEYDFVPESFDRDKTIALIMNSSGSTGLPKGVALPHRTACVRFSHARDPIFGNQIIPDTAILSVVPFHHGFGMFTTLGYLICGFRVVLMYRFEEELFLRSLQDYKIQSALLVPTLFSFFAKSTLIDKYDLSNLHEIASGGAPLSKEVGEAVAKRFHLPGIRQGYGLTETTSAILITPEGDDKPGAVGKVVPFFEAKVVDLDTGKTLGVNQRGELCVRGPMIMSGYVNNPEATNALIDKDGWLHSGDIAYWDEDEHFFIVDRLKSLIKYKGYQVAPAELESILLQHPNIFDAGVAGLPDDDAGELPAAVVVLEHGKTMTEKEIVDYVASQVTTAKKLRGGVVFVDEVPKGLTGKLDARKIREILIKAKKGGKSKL
PPC-1+TRAIL kill – kills PPC-1 cancer cells in the presence of TRAIL; 0.41% of 220,000 active; PPC-1 cells + TRAIL, ATPLite viability luminescence; AID 1443; cell killing (% activity), % at 4 µM or 5 µM;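 active means cell killing above 50% in the first pass at 4 µM, then a duplicate retest at 5 µM averaging 50% or more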;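 further: plate controls were cells with TRAIL plus DMSO for no effect and medium-only wells lacking cells for full effect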
TRAIL sens C8 – caspase-8 TRAIL sensitization | NB7+C8 cells + TRAIL, ATPlite viability luminescence | inhibition (viability loss, TRAIL sensitization), % at 10 µM | 1% of 360,000 active;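 active means compounds causing at least 50% loss of cell viability in the single-dose screen, relative to plate controls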
FLuc stim CS – affects firefly luciferase, flagging false hits in luciferase stimulation screens; P08659; 200,000 tested, under 10 active; ATPlite luciferase biochemical, luminescence, 10 min; 0 = ATP-free wells, 1 = DMSO control; activation factor at 10 µM;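 active means luciferase activation factor, scaled between plate controls, of at least 2 with compound at 10 µM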
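assay system = Luciferase/luciferin detection reagent, cell-free biochemical luciferase assay | also added = ATP substrate | times = 10 min post-reagent at room temperature | measured by = luminescence from luciferase reaction | measure = luciferase activation, seen as luminescence increase over controls | benchmarks = low control with PBS replacing ATP, high control enzyme plus ATP without compound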
PPC1 cytotox – kills PPC-1 cells | shares compounds with PPC-1+TRAIL kill | PPC-1 viability, ATPlite luminescence, overnight | cytotoxicity, % at 5 µM | 50% of 1,200 active;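 active means reconfirmed compounds whose average cytotoxicity reaches 50% or more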;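 further: 0% = DMSO-treated cells and 100% = wells holding medium but no cells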
* = called active by the depositor; nt = not tested or not shown. Compounds with a hit are over-represented: about 1.6% of the library has one in this group of screens.

SMILES | FLuc inh counter | PPC-1+TRAIL kill | TRAIL sens C8 | FLuc stim CS | PPC1 cytotox
O=[N+]([O-])c1ccc(SNc2ccccc2)c([N+](=O)[O-])c1 | nt | nt | -4 | nt | nt
O=C(Nc1ccccc1)Nc1cc(Cl)cc(Cl)c1 | -7 | 16 | 45 | 1.1 | nt
COc1cccc(/C=N/NC(=O)c2cc3c(OC)cccc3[nH]2)c1OC | -2 | 8 | -5 | 1 | nt
CCOC(=O)N=Nc1c2ccccc2c2nc3no[nH]c3nc12 | -6 | 83* | 96* | 1.1 | 81*
c1cc(-c2nc3cc(Cc4ccc5oc(-c6ccncc6)nc5c4)ccc3o2)ccn1 | -6 | 30 | nt | 1.1 | nt
O=C(COc1ccc(S(=O)(=O)NC2CCCCC2)cc1)NCC1CCCO1 (configuration not stated) | -6 | 9 | -8 | 1.1 | 2
CCOC(=O)c1cnn(-c2ncnc3c2oc2ccccc23)c1N | 41 | 27 | 47 | 0.6 | 6
C=CCn1c(N/N=C/c2ccc(O)cc2)nc2ccccc2c1=O | 82* | 27 | 18 | 0.2 | 32
CCn1ncc(/C=C2/SC(=S)NC2=O)c1C | 11 | 21 | -4 | 0.9 | nt
CCNC(=O)CN(c1ccccc1)S(=O)(=O)c1ccc(Cl)cc1 | -7 | -4 | -4 | 1.1 | 1
C/C(=N/NC(=O)c1cccs1)c1c(C)[nH]n(-c2nc3ccccc3s2)c1=O | 93* | 77* | 89* | 0.1 | 75*
Cc1cccc(N=C/C(C(=O)C(F)(F)F)=C(\O)c2ccco2)c1 | 24 | 11 | -2 | 0.8 | nt
COc1ccc(CCC(=O)Nc2cc(S(=O)(=O)N3CCCCC3)ccc2N(C)C)cc1 | nt | nt | 3 | nt | nt
CC1CCc2nc(NC(=O)c3ccco3)sc2C1 (configuration not stated) | 93* | 80* | 84* | 0.1 | 77*
Cn1c(=NC(=O)c2ccco2)sc2ccccc21 | 86* | 50* | 59* | 0.1 | 53*
O=C(Nc1ccc(Cl)c(Cl)c1)c1ccncc1 | 1 | 8 | 3 | 1 | 12
O=C(COn1nnc2ccccc21)N1CCN(Cc2ccccc2)CC1 | 5 | 10 | -3 | 0.9 | nt
CCC(=O)Nc1cc2nn(-c3ccc(C)cc3)nc2cc1C | 66* | 59* | 65* | 0.3 | 55*
O=C(c1ccc(Cl)s1)N1CCc2ccccc21 | 36 | 23 | 23 | 0.6 | nt
CCCCN1C(=O)/C(=C2\SC(N3CCCCC3)=NC2=O)c2ccccc21 | 55* | 40 | 38 | 0.5 | 44
O=C(Nc1ccc(NC(=O)c2ccco2)nc1)c1ccco1 | 84* | 53* | 69* | 0.2 | 52*
O=C(c1ccco1)N1CCN(c2ncnc3c2cnn3-c2ccccc2)CC1 | -4 | 4 | -2 | 1 | 5
CC(C)c1ccc(NC(=O)c2csnn2)cc1 | 68* | 41 | 49 | 0.3 | 40
COc1ccc(C(=O)N=c2nc3ccccn3s2)cc1 | 97* | 90* | 91* | 0 | 90*
CCC(C)(C)C1CCc2c(sc(NC(=O)c3ccccc3C(=O)O)c2C#N)C1 (configuration not stated) | nt | 8 | 13 | nt | nt
SMILES | FLuc inh counter | PPC-1+TRAIL kill | TRAIL sens C8 | FLuc stim CS | PPC1 cytotox
CCCc1ccc(NC(=O)C2CCN(c3cnccn3)CC2)cc1 | nt | nt | 2 | nt | nt
OCc1ccccc1-c1cnc2cccnn12 | nt | nt | -2 | nt | nt
Oc1ccc(C[C@H]2CNC(=S)N2CC2CCCN2C[C@H](Cc2ccc(O)cc2)N2C[C@H](Cc3ccccc3)N(CC3CCCCC3)C2=S)cc1 (some centres not stated) | nt | nt | 20 | nt | nt
Fc1ccc(-c2nc3c4ccccc4ccn3c2Cc2cccc(Cl)c2)cc1 | nt | nt | 16 | nt | nt
O=[N+]([O-])c1ccc2[nH]c(O)c(N=Nc3ccc(F)cc3)c2c1 | nt | nt | -4 | nt | nt
COc1ccccc1-c1nnc(NC(=O)CSc2nncn2C)s1 | 94* | 77* | 83* | 0.1 | 68*
O=C(Nc1nc2ccccc2s1)c1c(F)cccc1Cl | nt | nt | 10 | nt | nt
CCCc1nnc(SCc2ccc(OC)cc2)n1N | -1 | -2 | 1 | 1 | -16
Cn1c(-c2ccccc2)cnc1SCC(=O)NCc1ccco1 | -4 | 3 | 8 | 1 | -6
COc1ccc(OC)c(-c2cc(C(=O)N/N=C(\C)c3cccnc3)c3ccccc3n2)c1 | nt | nt | -4 | nt | nt
Cc1cnc(NC(=O)c2cc3ccccc3o2)s1 | 89* | 51* | 36 | 0.1 | 54*
Cc1cnc(NC(=O)c2sc3ccccc3c2Cl)s1 | 93* | 70* | 82* | 0.1 | 68*
Cn1c(SCC(=O)NCCc2ccccc2)ncc(C(=O)Nc2ccc(F)cc2)c1=O | nt | nt | 1 | nt | nt
CC(Cc1ccccc1)NC(=O)CCNNC(=O)c1ccncc1 (configuration not stated) | nt | nt | -7 | nt | nt
Cc1cccc(CS(=O)(=O)c2ncc(Cl)c(C(=O)Nc3c(C)cccc3C)n2)c1 | nt | nt | 29 | nt | nt
Cc1ccc(C(=O)NN=Cc2ccc3c(c2)OCO3)cc1 | nt | nt | 33 | nt | nt
NC(=O)N/N=C/c1sc(N2CCCCC2)nc1-c1cccs1 | nt | nt | 15 | nt | nt
O=c1[nH]cnc2c1ncn2[C@@H]1C[C@@H](O)[C@H](CO)O1 | nt | nt | -18 | nt | nt
CC(C)(C)c1ccc(/C=N/NC(=O)c2ccccn2)cc1 | 93* | 64* | 76* | 0.1 | 61*
Cc1ccccc1COc1cccn2c(N(C)C(=O)CCC3CCCC3)c(C)nc12 | nt | nt | 2 | nt | nt
CCOC(=O)CSc1ncnc2c1cnn2-c1ccc(C)cc1 | 7 | 28 | 6 | 0.9 | 22
Cc1cc(N=Nc2ccc(C)c(N=Nc3cc(C)c(N)cc3N)c2)c(N)cc1N | nt | 64* | 51* | nt | 63*
COc1ccc(NC(=O)CCC(=O)c2cccs2)cc1Cl | nt | nt | -4 | nt | nt
CN(C)c1ccc(-c2nc3ccccc3n2C)cc1 | 96* | 88* | 82* | 0 | 88*
CCC(C)(C)c1ccc(Oc2cccc(C(=O)O)c2)cc1 | nt | -4 | 18 | nt | nt
SMILES | FLuc inh counter | PPC-1+TRAIL kill | TRAIL sens C8 | FLuc stim CS | PPC1 cytotox
O=C(Nc1nc2ccccc2[nH]1)c1cccc(Cl)c1 | nt | nt | 42 | nt | nt
Cc1cc(N)c2cc(NC(=O)/C=C/c3ccccc3Cl)ccc2n1 | nt | 98* | 95* | nt | 97*
Cc1ccnc(NC(=O)/C=C/c2ccccc2Cl)c1 | 76* | 28 | 55* | 0.2 | 22
Cc1cc(/C=C2/C(=O)NN(c3ccccc3)C2=O)c(C)n1-c1cccc(O)c1 | 94* | 81* | 85* | 0.1 | 83*
CC(OC(=O)C1CCN(S(=O)(=O)c2ccc(C(C)(C)C)cc2)CC1)C(=O)N(C)C1CCCCC1 (configuration not stated) | nt | nt | 14 | nt | nt
Cc1oc2cc3oc(=O)cc(C)c3cc2c1C | nt | nt | 13 | nt | nt
